Screening results as filed in PubChem.
STK33 inh = human STK33 kinase inhibition; Q9BYT3; purified STK33, MBP phosphorylation, ADP-Glo luminescence; inhibition, % at 10 µM; 320,000 compounds, 0.073% hits; AID 2661;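 active means inhibition at or above 25%, using the most active replicate where run in duplicate; inactive means inhibition below 25%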
GSK3 alpha inh = inhibitors of human GSK-3 alpha kinase. ADP-Glo luminescence, 60 min. inhibition, % at 10 µM. 320,000 compounds, 0.1% hits;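 active means more than half of replicates show inhibition above 20%; inconclusive means some but at most half of replicates above 20% inhibition; inactive means no replicate shows inhibition above 20%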;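 further: GST-tagged GSK-3 alpha with peptide substrate and 25 µM ATP; 0% = DMSO neutral wells and 100% = GW8510 positive control wells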
procasp7 counter = counter-screen: procaspase-7 (human) activation | recombinant procaspase-7, Ac-DEVD-pNA absorbance 405 nm; D23A/D198A/D206A triple mutant, cannot self-cleave; scale: DMSO 0, 5 µM enzyme 100 | 330,000 compounds, 0.093% hits | AID 463210 | activation, % at 8.5 µM;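 active means percent activation above the screen-wide mean plus 3 SD, cut at about 25% in these data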
Target sequence (P55210 whole entry D23A/D198A/D206A): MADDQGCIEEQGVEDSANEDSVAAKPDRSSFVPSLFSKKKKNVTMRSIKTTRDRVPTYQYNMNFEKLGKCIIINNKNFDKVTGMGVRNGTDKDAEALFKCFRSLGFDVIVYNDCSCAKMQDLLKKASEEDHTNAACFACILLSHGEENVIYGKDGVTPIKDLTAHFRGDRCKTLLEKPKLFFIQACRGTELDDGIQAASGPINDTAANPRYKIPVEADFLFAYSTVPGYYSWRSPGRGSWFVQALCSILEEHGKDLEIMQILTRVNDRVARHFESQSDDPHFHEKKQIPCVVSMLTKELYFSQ
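Assay system: Uncleavable procaspase-7 mutant enzyme; Input: 2 µM procaspase-7 mutant as dispensed; Also added: DEVD-pNA substrate; Medium: Zinc-free HEPES pH 7.4 with 300 mM NaCl, 0.01% Triton X-100; Timing: 1 h compound preincubation, 2 h substrate cleavage, 25 °C; Measured by: Epi-absorbance of released pNA at 405 nm, two timepoints.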
Bfl-1 A1 inh = inhibitors of the anti-apoptotic protein A1, read as caspase activation | 330,000 compounds, 0.066% hits | caspase activation, % (test concentration not listed) | AID 2462 | MEF A1-2A-BIM cells, Caspase-Glo 3/7 luminescence, 3 h; percent of clofoctol response, vehicle zero;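 active means over half of replicate activation scores above 10%, or exactly half above 10 with the replicate mean above 10; inconclusive means replicate mean below 10 yet half the replicates above 10; inactive means over half of replicates below 10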
GSK3beta inhib = inhibitors of human GSK3beta kinase | P49841 | activity score (negative = inhibition), % at 10 µM | 300,000 compounds, 0.038% hits | GST-GSK3beta kinase, ADP-Glo luminescence, 60 min; hits give low values;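 active means more than half of replicate wells score below -50%, meaning over 50% inhibition versus plate controls; inconclusive means some replicates but at most half score below -50%; inactive means no replicate scores below -50%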;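 further: 0% = median DMSO wells and -100% = median GW8510 positive control wells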
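Assay system: GST-tagged human GSK3beta kinase, cell-free; Input: 1.6 ng GSK3beta; Medium: Tris/MgCl2 kinase buffer; Timing: 60 min enzyme reaction, room temperature; Signal: ADP-Glo luminescence quantifying ADP generated by kinase; Evaluation: score relative to plate controls; Benchmarks: DMSO neutral wells and GW8510 at 20 µM as positive.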
proCasp3 act = procaspase-3 (human) activation; P42574; recombinant procaspase-3 D3A, Ac-DEVD-pNA absorbance 405 nm; activation, % at 8.5 µM; 330,000 compounds, 0.11% hits;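 active means activation above the mean of all tested compounds plus 3 SD, cut at about 21% in these data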;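 further: 0% = DMSO alone and 100% = DMSO wells spiked with extra 5 µM PC-3 D3A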
Target sequence (P42574 whole entry D9A/D28A/D175A): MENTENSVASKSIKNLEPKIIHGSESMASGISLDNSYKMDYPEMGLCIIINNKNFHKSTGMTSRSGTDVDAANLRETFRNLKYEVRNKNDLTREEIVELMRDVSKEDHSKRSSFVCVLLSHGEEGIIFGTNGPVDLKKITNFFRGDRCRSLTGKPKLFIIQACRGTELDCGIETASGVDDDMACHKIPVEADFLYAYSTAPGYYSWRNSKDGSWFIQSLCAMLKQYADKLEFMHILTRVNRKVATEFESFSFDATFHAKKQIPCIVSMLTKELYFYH
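Assay system: Autoprocessing-dead procaspase-3 D3A mutant enzyme; also added: Ac-DEVD-pNA; doses: one concentration, 8.5 µM nominal, 0.8% DMSO; times: 1 h compound preincubation, 2 h substrate hydrolysis at 25 °C; technique: 405 nm absorbance of p-nitroaniline, reads at 0 and 120 min; measure: % activation between DMSO and enzyme-spiked controls; repeats: single replicate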
PC3 D3A act = activates human procaspase-3, dual activator counter-screen. shares compounds with procasp7 counter. recombinant PC-3 D3A, Ac-DEVD-pNA absorbance 405 nm; aspartates 9, 28, 175 changed to alanine; 100% = enzyme control. activation, % at 8.5 µM. 290 tested, under 10 active;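 active means mean percent activation across triplicates above a set limit taken from the earlier primary procaspase-3 screen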;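 further: 0% = DMSO wells and 100% = DMSO wells with 5 µM added PC-3 D3A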
Procasp7 act = procaspase-7 (human) activation, dual activator confirmation | activation, % at 8.5 µM | recombinant procaspase-7, Ac-DEVD-pNA absorbance 405 nm; D23A/D198A/D206A mutant that cannot self-cleave | shares compounds with procasp7 counter | 290 tested, under 10 active;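 active means mean activation above a set limit carried over from the earlier primary screen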;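 further: 0% = DMSO only and 100% = DMSO with added 5 µM PC-7 enzyme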
Starred values were filed as active, the others as inactive; ? = inconclusive; nt = not tested or not shown. In the library only some 0.38% were active in any assay of this set; here they are far more common.

SMILES	STK33 inh	GSK3 alpha inh	procasp7 counter	Bfl-1 A1 inh	GSK3beta inhib	proCasp3 act	PC3 D3A act	Procasp7 act
CCOc1ccccc1N=Cc1c(O)c2ccccc2oc1=O	-2	-2	35*	2	3	21	-30	-34
CC(C)OC(=O)CC(=O)CSc1nc2c(cc1C#N)CCCCC2	-1	0	37*	-3	-21	18	-20	-21
N#CCNC(=O)c1nn2c(C(F)(F)F)cc(-c3ccccc3)nc2c1Br	0	-2	26*	0	2	-10	0	1
CCc1ccc(-n2nc3cc(C)c(N)cc3n2)cc1	-2	0	28*	-4	-3	35*	-30	-35
Nc1c(S(=O)(=O)c2cccs2)c2nc3ccccc3nc2n1Cc1cccs1	0	0	78*	0	4	82*	-11	-21
COC(=O)CCN(c1ccccc1)S(=O)(=O)c1cc(-c2cc(C)no2)ccc1OC	-1	-2	0	-1	-1	10	nt	nt
CCn1nc(NC(=O)c2ccccc2)c2cc3cccc(C)c3nc21	-1	-3	50*	0	-9	53*	-29	-35
Cc1nc2nc(N)nn2c(C)c1C/C=C/c1ccccc1	0	-1	6	1	-1	6	nt	nt
CCOC(=O)C(=CNc1nc(-c2ccccc2)c(C(=O)Nc2ccc(-c3ccccc3)cc2)s1)C(=O)OCC	-1	-4	8	0	-2	1	nt	nt
O=C(CC(C(=O)O)C1CCCO1)NCc1ccccc1 (centres undefined)	-1	-1	6	1	1	6	nt	nt
CCN1CC2=C(OC(N)=C(C#N)C2c2cccs2)/C(=C\c2cccs2)C1 (centres undefined)	-1	2	-14	-1	3	5	nt	nt
Cc1ccc(C(=O)Cc2nc3ccccc3[nH]2)cc1	-1	0	13	-1	-2	-5	nt	nt
COc1ccc(Cl)cc1N=Cc1c(O)c2ccccc2oc1=O	-3	-1	42*	0	-3	19	-5	-4
CS(=O)(=O)N1N=C(c2ccco2)CC1c1ccco1 (centres undefined)	-1	0	36*	0	-2	-15	-8	-14
CCCCNC(=O)c1nn2c(C(F)(F)F)cc(-c3ccccc3)nc2c1Br	-9	-2	nt	0	2	nt	nt	nt
O=C(CCC(=O)N(CC(=O)NC1CCCC1)Cc1ccccc1)Nc1nccs1	-1	-3	101*	0	-10	2	2	1
CCOC(=O)/C(=C/c1ccc(N2CCC(c3ccccc3)=N2)cc1)C(C)=O	nt	nt	nt	nt	0	nt	nt	nt
Nc1ccccc1-c1nc2ccccc2s1	1	-2	-3	-3	-2	-7	nt	nt
Cc1ccc2cc(S(=O)(=O)NCCCN3CCOCC3)ccc2c1	0	-1	-5	-1	0	-5	nt	nt
CCc1cc(C(=O)Cc2nc3ccccc3s2)c(O)cc1OCC(=O)O	-3	-3	5	-1	7	1	nt	nt
Cc1cccc2cc3c(NC(=O)C(C)(C)C)nn(CC(C)C)c3nc12	1	-3	35*	1	2	36*	-29	-36
CCc1cc2c3c(c(=O)oc2cc1O)CCCC3	-1	6	26*	0	-3	28*	-29	-36
O=C(NC1CC(=O)N(c2ccc(F)cc2)C1)C(=O)c1c[nH]c2ccccc12 (centres undefined)	-1	0	7	-1	1	8	nt	nt
O=C1OCCN1C(=O)[C@H]1[C@H](c2ccc(F)cc2)C(c2ccccc2)=NN1c1ccccc1	nt	nt	-5	nt	nt	-3	nt	nt
O=C(O)CC(C(=O)NCc1ccccc1)C1CCCO1 (centres undefined)	0	-1	27*	1	-3	-6	2	1
SMILES	STK33 inh	GSK3 alpha inh	procasp7 counter	Bfl-1 A1 inh	GSK3beta inhib	proCasp3 act	PC3 D3A act	Procasp7 act
NS(=O)(=O)c1ccc(N2N=C(c3ccccc3)CC2c2ccccc2Br)cc1 (centres undefined)	nt	nt	68*	nt	nt	26*	-28	-35
Cc1cccc(-c2cc3nc(-c4ccccc4)cc(N4CCC5(CC4)OCCO5)n3n2)c1	0	-4	30*	0	-2	17	-28	-34
CCOc1cc(C2C(C(=O)OC)=CN(Cc3ccc(Cl)cc3)C=C2C(=O)OC)ccc1O	-2	0	56*	1	-2	27*	-2	-3
O=C1[C@H]2C(c3ccccc3)=NN(c3ccccc3)[C@H]2C(=O)N1c1ccccc1	0	-2	40*	-1	-4	32*	-31	-36
C=CCSc1nnc(-c2cc3c(s2)-c2ccccc2CC3)o1	1	11	28*	0	1	18	-29	-27
COc1ccc(CNC(=O)C(c2ccc(C)o2)N(C(=O)c2snc(C(N)=O)c2N)c2ccccc2OC)cc1 (centres undefined)	-1	1	26*	0	3	-105	-25	-24
Cc1cccc(C2=NN(c3ccccc3)[C@H](CO)[C@H]2c2ccccc2)c1	nt	nt	35*	nt	nt	20	-31	-34
COC(=O)c1cc(C)nc(N)c1C#N	0	3	7	1	1	4	nt	nt
Cc1cnc(C(=O)OCC(=O)N2CCC(C)CC2)cn1	-1	-3	2	0	nt	1	nt	nt
COc1cnc(-c2ccccn2)nc1N(C)c1ccccc1	-3	-1	-24	-1	2	-3	nt	nt
c1ccc(C2=NN(c3ccccc3)CC2)cc1	-1	-2	39*	-6	2	36*	-30	-34
COC(=O)CSc1nc(C)c(C(=O)Nc2ccccc2C)c(-c2ccc(Cl)cc2)c1C#N	-2	-1	32*	0	2	21	4	-22
CCOc1ccc(N2C(=O)CC(Cc3ccc(Br)cc3)C2=O)cc1 (centres undefined)	0	-4	81*	0	3	8	2	2
CC(C)c1ccc(N=Cc2c(O)c3ccccc3oc2=O)cc1	0	-2	30*	0	2	22*	-29	-34
